Measured values of several laboratories.
JAK3 JH1: Tyrosine-protein kinase JAK3, JH1 (JAK3, Homo sapiens, UniProt P52333)
JAK3: Tyrosine-protein kinase JAK3 (JAK3, Homo sapiens, UniProt P52333)

Compound	target	read-out	action	technique	concentration	endpoint	result
O=C(O)c1cc(-c2ccc(C3CCNCC3)cc2)c2ccc(-c3ccc(C(F)(F)F)cc3)cc2c1	JAK3 JH1	cell-free assay		competition with immobilised ligand	1 µM	remaining binding	100%
Nc1ncnc2occ(-c3ccc(NC(=O)Nc4cc(C(F)(F)F)ccc4F)cc3)c12	JAK3 JH1	cell-free assay	inhibitor		20 µM	remaining signal	4.3%
COc1cc(Cl)c(C(=O)N[C@@H](CN[C@H]2CC[C@@H](N)CC2)Cc2ccc(C#N)cc2)cc1-c1ccc(CN[C@H](C)c2ccc(C)cc2)o1	JAK3	enzyme activity	inhibitor		1 µM	remaining activity	101%
CC(C)(C)c1nc2c(s1)c1nc(N)ncc1c1ccc(NS(=O)(=O)c3c(F)cccc3F)c(F)c12	JAK3	enzyme activity	inhibitor	radiometric	1 µM	remaining activity	100%
Cc1ccc(Nc2nccc(N(C)c3ccc4c(C)n(C)nc4c3)n2)cc1S(N)(=O)=O	JAK3	enzyme activity	inhibitor		0.3 µM	inhibition	11%
N[C@H]1CCN(c2nccc(-c3cnn4ncccc34)n2)C1	JAK3 JH1	cell-free assay			1 µM	remaining signal	86%
CS(=O)(=O)Nc1cccc(-c2csc(NC(=O)CSc3nc4nccnc4c(=O)n3CCc3ccccc3)n2)c1	JAK3	enzyme activity	inhibitor		10 µM	inhibition	1%
CCOc1cc(-c2nncn2C)ccc1Nc1ncc2cc(C)nc(NCC(C)(C)C)c2n1	JAK3	enzyme activity	inhibitor	FRET	1 µM	inhibition	< 15%
CCOC(=O)c1cc2cc(-c3cc(C(=O)NCc4ccc(C(=O)O)cc4)nn3C)ccc2[nH]1	JAK3 JH1	cell-free assay		competition with immobilised ligand	0.1 µM	remaining binding	82%
CCCOc1ccc(OC)c(F)c1C(=O)c1ccc(C(=O)N[C@@H]2CNC[C@H]2NC(=O)c2ccc3[nH]ncc3c2)cc1	JAK3	enzyme activity	inhibitor		10 µM	remaining activity	19%
CNCc1ccccc1-c1csc([C@H](C)Nc2nc(C)nc3cc(OC)c(OC)cc23)c1	JAK3 JH1	cell-free assay		competition with immobilised ligand	1 µM	remaining binding	99%
Oc1ccc(-c2nc(-c3ccncc3)c(-c3ccc(F)cc3)[nH]2)cc1	JAK3	cell-free assay			0.5 µM	remaining signal	95.8%
CCC(=N\O)/C(C)=C/c1ccc(F)cc1	JAK3 JH1	cell-free assay		competition with immobilised ligand	1 µM	remaining binding	80%
O=C(Nc1cnn(-c2csc(C(=O)NC3COC3)c2)c1)Nc1ccccc1Cl	JAK3	enzyme activity	inhibitor		5 µM	remaining activity	102%
O=C1Nc2ccc(Cl)cc2C1=Cc1cc(Cl)c(O)c(Cl)c1	JAK3	cell-free assay			0.5 µM	remaining signal	100%
C[C@H]1CCN(c2nccc(-c3cnn4ncccc34)n2)C1	JAK3 JH1	cell-free assay			1 µM	remaining signal	84%
CCc1ccccc1C(=O)Nc1n[nH]c2c(C)c(F)c(C3C(C#N)=C(C)N(C)C(C)=C3C#N)cc12	JAK3 JH1	cell-free assay		competition with immobilised ligand	1 µM	remaining binding	79%
CCN(CC)CCNC(=O)c1c(C)[nH]c(/C=C2\C(=O)Nc3ccc(F)cc32)c1C	JAK3	enzyme activity	inhibitor		0.3 µM	inhibition	7%
Cc1ccc(C(=O)Nc2ccc(CN3CCN(C)CC3)c(C(F)(F)F)c2)cc1C#Cc1cnc2cccnn12	JAK3	enzyme activity	inhibitor		23.5 nM	remaining activity	14%
